Assay results taken from the array DNA melting data of Ke et al. (doi:10.1101/2024.01.08.574731).

Experiments:
[1] = folding enthalpy; higher = less favourable; fluorescence melt of hairpins on a sequencing array, two-state fit; settings: sodium 0.088 M
How it was run: (§1)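 Melting temperature and folding enthalpy were obtained by bootstrapped two-state fitting. Fits used Cy3 fluorescence of library hairpins with annealed Cy3 and quencher oligos on a sequenced MiSeq flow cell, imaged in 50 mM Na-HEPES pH 8.0, 25 mM NaCl in 2.5 °C steps up to 60 °C and normalised to pre-quench Cy3 and control constructs. Four replicates were combined by inverse-variance weighting, and fitted temperatures were raised by 9.35 °C to match UV melts.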

[2] = melting temperature; fluorescence melt of hairpins on a sequencing array, two-state fit, raised by 9.35 °C to match UV melts; settings: sodium 0.088 M
How it was run: as §1

## CGTCCCGGAAACGGCACG (((.(((....))).)))
[1]
  folding enthalpy: -23.7 kcal/mol
[2]
  Tm: 39.9 °C

## GTTGTGCGAAAGCATAAC (((.(((....))).)))
[1]
  folding enthalpy: -30.5 kcal/mol
[2]
  Tm: 54 °C

## GCGCCGGGAAACCGGTGC ((.((((....)))).))
[1]
  folding enthalpy: -31.5 kcal/mol
[2]
  Tm: 69 °C

## CGCGGAAAATTCCGCG ((((((....))))))
[1]
  folding enthalpy: -32 kcal/mol
[2]
  Tm: 68.3 °C

## GTCCTGACGAAAGTCGAC (((..(((....))))))
[1]
  folding enthalpy: -10.3 kcal/mol
[2]
  Tm: 29.1 °C

## GCTTACGAAAGTAAAGC ((((((....))).)))
[1]
  folding enthalpy: -23.8 kcal/mol
[2]
  Tm: 49.6 °C

## GGGTTGGGAAACCAATCC ((.((((....)))).))
[1]
  folding enthalpy: -32.8 kcal/mol
[2]
  Tm: 50.8 °C

## GGCGCTCGAAAGAGAGCC (((.(((....))).)))
[1]
  folding enthalpy: -36.8 kcal/mol
[2]
  Tm: 67.2 °C

## GCTTAGCGAAAGCTGGGC ((..(((....)))..))
[1]
  folding enthalpy: -20.1 kcal/mol
[2]
  Tm: 51.8 °C

## GGTAGCGAAAGCTGCACC ((((((....)))..)))
[1]
  folding enthalpy: -13.2 kcal/mol
[2]
  Tm: 39 °C

## GTACCTCGAAAGAGTTAC (((.(((....))).)))
[1]
  folding enthalpy: -27.9 kcal/mol
[2]
  Tm: 35.3 °C

## GTTCACGGAAACGCGAAC ((((.((....)).))))
[1]
  folding enthalpy: -47.1 kcal/mol
[2]
  Tm: 48.3 °C

## GCGAGGGGAAACTCTCGC (((((.(....).)))))
[1]
  folding enthalpy: -40.3 kcal/mol
[2]
  Tm: 58 °C

## GGCGCCGGAAACGGCACC ((.((((....)))).))
[1]
  folding enthalpy: -26.8 kcal/mol
[2]
  Tm: 60.5 °C

## GTGGCCACGAAAGTGCAC (((..(((....))))))
[1]
  folding enthalpy: -12.5 kcal/mol
[2]
  Tm: 38.1 °C

## GACGGCGAAAGCCCGTC ((((((....))).)))
[1]
  folding enthalpy: -24.7 kcal/mol
[2]
  Tm: 65.4 °C

## GGTGCCGAAAGGCTACC ((((((....))).)))
[1]
  folding enthalpy: -17.2 kcal/mol
[2]
  Tm: 57.8 °C

## GGACACGAAAGTGCTTCC ((((((....)))..)))
[1]
  folding enthalpy: -20.4 kcal/mol
[2]
  Tm: 40.4 °C

## GCGATGACTCGC ((((....))))
[1]
  folding enthalpy: -21.7 kcal/mol
[2]
  Tm: 47.2 °C

## GATCCATCATGGATC ((((((...))))))
[1]
  folding enthalpy: -32.5 kcal/mol
[2]
  Tm: 52.5 °C

## GCCGTTCGAAAGAATGGC (((.(((....))).)))
[1]
  folding enthalpy: -40.1 kcal/mol
[2]
  Tm: 62.6 °C

## GGAGACTCGAAAGAGTCC (((..(((....))))))
[1]
  folding enthalpy: -10 kcal/mol
[2]
  Tm: 45.4 °C

## GATCGTCCGTACGATC ((((((....))))))
[1]
  folding enthalpy: -47.3 kcal/mol
[2]
  Tm: 54.9 °C

## GGGATTGGAAACGATTCC ((.((.(....).)).))
[1]
  folding enthalpy: -21 kcal/mol
[2]
  Tm: 36.9 °C

## GCTTTTGGAAACAAAAGC (((((((....)))))))
[1]
  folding enthalpy: -42.2 kcal/mol
[2]
  Tm: 61.5 °C

## GCGCGTCGAAAGACCCGC (((.(((....))).)))
[1]
  folding enthalpy: -37.3 kcal/mol
[2]
  Tm: 55.8 °C

## GGTTTCCGAAAGGAGACC (((.(((....))).)))
[1]
  folding enthalpy: -51 kcal/mol
[2]
  Tm: 54.4 °C

## GTCACAGAAATGTGAC ((((((....))))))
[1]
  folding enthalpy: -35.2 kcal/mol
[2]
  Tm: 56.8 °C

## GCTGCGCGAAAGCCCAGC ((((.((....)).))))
[1]
  folding enthalpy: -31.1 kcal/mol
[2]
  Tm: 63.5 °C

## GGATGCGGAAACGCGTTC (.(.(((....))).).)
[1]
  folding enthalpy: -17.4 kcal/mol
[2]
  Tm: 41.5 °C

## GCCCCTGGAAACGGGGGC (((((.(....).)))))
[1]
  folding enthalpy: -33.7 kcal/mol
[2]
  Tm: 66.6 °C

## GTTGTGGAAACACAAC ((((((....))))))
[1]
  folding enthalpy: -38.3 kcal/mol
[2]
  Tm: 58.3 °C

## GAGGGAGGAAACTTCCTC ((((.((....)).))))
[1]
  folding enthalpy: -25.6 kcal/mol
[2]
  Tm: 45.6 °C

## GCAAAGGAAACTTTGC ((((((....))))))
[1]
  folding enthalpy: -31.2 kcal/mol
[2]
  Tm: 55.3 °C

## GATCAGATGACTGATC ((((((....))))))
[1]
  folding enthalpy: -35.3 kcal/mol
[2]
  Tm: 47.8 °C

## GTTATCGAAAGATATAAC ((((((....)))..)))
[1]
  folding enthalpy: -11.3 kcal/mol
[2]
  Tm: 29.3 °C

## GAGAACGAAAGTTTGCTC ((((((....)))..)))
[1]
  folding enthalpy: -16.8 kcal/mol
[2]
  Tm: 28.6 °C

## GCTCTCCGAAAGGAAGC (((.(((....))))))
[1]
  folding enthalpy: -25.8 kcal/mol
[2]
  Tm: 47.8 °C
